Series [1] can be described thus: Aqueous solubility of the compound after 24 hrs by HPLC analysis. The format is physicochemical. To be noted: aqueous medium. An outline of the steps: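 Compound was shaken in water at 300 shakes/min for 24 h, then filtered. The filtrate was quantified by HPLC on a C18 column with acetonitrile/water 70:30 at 1 mL/min, detection at 254 nm. The value is the maximum of n = 3.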

Series [2] has as its system MCF7. The series is described as follows: Induction of cell cycle arrest in human MCF7 cells assessed as accumulation of cells in sub-G1 phase at 100 nM after 48 hrs by propidium iodide staining based flow cytometry. The format is functional. An outline of the steps:
(§1)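 MCF-7 cells seeded at 1 × 10⁵ cells/cm³ and treated after 24 h for 48 h; vehicle was 1% ethanol v/v. Cells were fixed in 70% ethanol:PBS overnight at −20 °C, then stained with RNase 0.5 mg/mL and propidium iodide 0.15 mg/mL for 30 min at 37 °C. Analysed by flow cytometry, at least 10,000 gated cells, sub-diploid counted as sub-G1. Mean ± SEM of at least three experiments; one-way ANOVA with Bonferroni test.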

Series [3] relates to MCF7. The series is described as follows: Induction of mitotic catastrophe in human MCF7 cells at 100 nM after 16 hrs by immunofluorescence analysis. The format is functional, cell-based. An outline of the steps:
(§2)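 MCF-7 cells seeded at 1 × 10⁵ per well on chamber slides and treated 16 h; vehicle was 1% ethanol v/v. Fixed in methanol at −20 °C for 30 min and blocked in 5% BSA/PBST. Stained with anti-α-tubulin DM1A (1:20) and then FITC anti-mouse (1:100), each 1 h at room temperature, with DAPI counterstain. Imaged by confocal microscopy; three separate experiments.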

Series [4] has as its system MCF7. In words: Induction of microtubule depolymerization in human MCF7 cells assessed as complete loss of microtubule formation at 100 nM after 16 hrs by immunofluorescence analysis. The class given is cell-based. An outline of the steps: as §2
Series [5] has as its system MCF7. In words: Induction of cell cycle arrest in human MCF7 cells assessed as accumulation of cells in G2/M phase at 100 nM after 48 hrs by propidium iodide staining based flow cytometry. The class given is functional. An outline of the steps: as §1
The species entered for series [6] is Bos taurus. The series is described as follows: Inhibition of bovine brain tubulin polymerization measured every 30s for 60 mins by spectrophotometric analysis.
Series [7] is described as follows: Inhibition of bovine brain tubulin polymerization measured every 30s for 30 mins by spectrophotometric analysis. Also on record: species or system Bos taurus.
Series [8] has as its system MCF7. In words: Antiproliferative activity against human MCF7 cells assessed as inhibition of cell growth after 72 hrs by MTT assay. To be noted: MCF7, 72 h. The format is functional, cell-based. In outline:
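MCF-7 cells in MEM with 10% FBS, 2 mM L-glutamine, penicillin/streptomycin and 1% non-essential amino acids. Seeded at 2.5 × 10⁴ cells/mL, grown 24 h at 37 °C, then dosed from ethanol stocks over 1 nM–100 µM for 72 h; vehicle was ethanol 1% v/v. Read-out was MTT at 1 mg/mL for 2 h, solubilised in DMSO, absorbance relative to control as 100% viability. Triplicate; mean ± S.E.M of at least three experiments.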
In general terms: Formazan colour is commonly taken as a measure of viable cells.

The nature of series [9]: Half life in human plasma at pH 4 to 9. The format is ADME, cell-free.
For the next series, the system named is Colon 26. In words: Antiproliferative activity against mouse Colon 26 cells assessed as inhibition of cell growth. The format is functional, cell-based.
The nature of series [10]: Solubility in human plasma. The class given is ADME, cell-free.
Series [11] is described as follows: Solubility in human plasma at pH 7.2 to 7.5. The class given is ADME, cell-free.
The test system of series [12] is MCF7. In words: Induction of microtubule depolymerization in human MCF7 cells assessed as complete loss of microtubule formation at 1 uM after 16 hrs by immunofluorescence analysis. The format is cell-based. An outline of the steps:
as §2

Series [13] deals with MCF7. In words: Induction of cell cycle arrest in human MCF7 cells assessed as accumulation of cells in G2/M phase at 1 uM after 48 hrs by propidium iodide staining based flow cytometry. The format is functional. In outline:
as §1
A general note: A flow cytometer gives signals particle by particle.

For series [14], the system named is MCF7. In words: Induction of cell cycle arrest in human MCF7 cells assessed as accumulation of cells in sub-G1 phase at 1 uM after 48 hrs by propidium iodide staining based flow cytometry. The class given is functional. In outline:
as §1

The subject of series [15] is MCF7. The series is described as follows: Induction of mitotic catastrophe in human MCF7 cells at 1 uM after 16 hrs by immunofluorescence analysis. The format is functional, cell-based. An outline of the steps:
as §2

For series [16], the species on record is Bos taurus. In words: Inhibition of bovine brain tubulin polymerization at 10 uM measured every 30s for 60 mins by spectrophotometric analysis.

≈ marks a conversion by molar mass, not a printed value. Calls of active or inactive are those of the source. Bounds are passed on as bounds.

Usually solubility stands for the dissolved amount per volume that the medium holds. Higher therefore signals a readily soluble substance. In general, IC50 refers to the point on the concentration scale where inhibition reaches its midpoint. Turning to `COc1ccc([C@H]2[C@H](c3ccc(NC(=O)[C@@H](N)Cc4ccccc4)cc3)C(=O)N2c2cc(OC)c(OC)c(OC)c2)cc1`, the solubility at 24 h in [1] is 140 µg/mL (≈ 241 µM). Also, the outcome with MCF7 [2], with MCF7 [3], with MCF7 [4] and in the series on MCF7 [5] was Active. In addition, the inhibition entry in the series filed under Bos taurus [6] is “Dose-dependent effect”. Also, the IC50 in series [7] worked out at 2.4 µM; in the series with MCF7 [8] it was 27 nM.

In [1], `COc1ccc([C@H]2[C@H](c3ccccc3)C(=O)N2c2cc(OC)c(OC)c(OC)c2)cc1NC(=O)[C@@H](N)CO` registered a solubility at 24 h of 200 µg/mL (≈ 383 µM). Further, the IC50 in the series with MCF7 [8] came out at 780 nM.

As usually defined, the half-life is the time needed for the level to fall by half in the phase considered. Low values mean fast loss, high ones slow loss. In turn, `COc1ccc([C@H]2[C@H](c3ccc(O)cc3)C(=O)N2c2cc(OC)c(OC)c(OC)c2)cc1O` registered a half-life in [9] of more than 1440 min.

On to `COc1ccc([C@H]2[C@H](c3ccc(NC(=O)CN)cc3)C(=O)N2c2cc(OC)c(OC)c(OC)c2)cc1`, for which the solubility at 24 h in series [1] worked out at 60 µg/mL (≈ 122 µM). In [9], the half-life was more than 1440 min. Moreover, the IC50 with MCF7 [8] is 91 nM.

Consider `COc1ccc([C@H]2[C@H](c3ccccc3)C(=O)N2c2cc(OC)c(OC)c(OC)c2)cc1NC(=O)CN`, for which the IC50 in the series with MCF7 [8] was found to be 1100 nM.

Consider `COc1ccc([C@H]2[C@H](c3cccs3)C(=O)N2c2cc(OC)c(OC)c(OC)c2)cc1OP(=O)(O)O`, for which the solubility at 24 h in series [1] turned out to be 450 µg/mL (≈ 863 µM). Also, the outcome in the series with MCF7 [2], with MCF7 [3], in the series on MCF7 [4] and in the series with MCF7 [5] was Active. Besides, in the series on MCF7 [8], the IC50 came to 20 nM.

Regarding `COc1ccc([C@H]2[C@H](c3ccccc3)C(=O)N2c2cc(OC)c(OC)c(OC)c2)cc1N`, the half-life in series [9] was more than 1440 min.

The molecule `COc1ccc([C@H]2[C@H](c3ccc(NC(=O)[C@@H](N)C(C)C)cc3)C(=O)N2c2cc(OC)c(OC)c(OC)c2)cc1` had a solubility at 24 h in [1] of 4 µg/mL (≈ 7.5 µM). Further, in the series with MCF7 [8], the 50% inhibitory concentration (IC50) was 50 nM.

`COc1ccc(/C=C\c2cc(OC)c(OC)c(OC)c2)cc1NC(=O)[C@@H](N)CO` [OMBRABULIN]: the IC50 in the series on Colon 26 stood at 27.2 nM. The figures for the solubility in [10] and in [11] were 3300 µg/mL (≈ 8200 µM) and 110 µg/mL (≈ 273 µM), respectively.

`COc1ccc([C@H]2[C@H](c3ccc(NC(=O)[C@@H](N)CCCCN)cc3)C(=O)N2c2cc(OC)c(OC)c(OC)c2)cc1`: the half-maximal inhibitory concentration (IC50) in the series on MCF7 [8] was 690 nM.

Molecule `COc1ccc([C@H]2[C@H](c3ccccc3)C(=O)N2c2cc(OC)c(OC)c(OC)c2)cc1NC(=O)[C@@H](N)C(C)C` yielded a solubility at 24 h in series [1] of 110 µg/mL (≈ 206 µM). The result in the series on MCF7 [12], in the series on MCF7 [13], in the series with MCF7 [14] and with MCF7 [15] was Active. The molecule also yielded a half-life in [9] of more than 1440 min. In addition, the inhibition entry in the series listed under Bos taurus [6] was “Dose-dependent effect”. The IC50 in series [7] was found to be 5.2 µM; with MCF7 [8], 460 nM.

In [1], `COc1ccc([C@H]2[C@H](c3ccccc3)C(=O)N2c2cc(OC)c(OC)c(OC)c2)cc1NC(=O)[C@H](C)N` showed a solubility at 24 h of 370 µg/mL (≈ 732 µM). The IC50 with MCF7 [8] amounted to 760 nM.

As to `COc1ccc([C@H]2[C@H](c3ccc(NC(=O)[C@H](C)N)cc3)C(=O)N2c2cc(OC)c(OC)c(OC)c2)cc1`, the IC50 with MCF7 [8] was determined as 35 nM.

Take `COc1ccc([C@H]2[C@H](c3ccccc3)C(=O)N2c2cc(OC)c(OC)c(OC)c2)cc1NC(=O)[C@@H](N)Cc1ccc(O)cc1`: the IC50 in the series on MCF7 [8] was 740 nM.

As to `COc1ccc([C@H]2[C@H](c3ccccc3)C(=O)N2c2cc(OC)c(OC)c(OC)c2)cc1NC(=O)[C@@H](N)Cc1ccccc1`, in the series on MCF7 [8], the IC50 was 1130 nM.

Take `COc1ccc([C@H]2[C@H](c3ccccc3)C(=O)N2c2cc(OC)c(OC)c(OC)c2)cc1OP(=O)(O)O`: the solubility at 24 h in series [1] came out at 300 µg/mL (≈ 582 µM). In addition, the outcome in the series on MCF7 [2] and in the series on MCF7 [5] was Active. Further, the inhibition entry in the series filed under Bos taurus [16] is “inactive”. In the series with MCF7 [8], the IC50 came to 71 nM.

`COc1ccc([C@H]2[C@H](c3ccc(N)cc3)C(=O)N2c2cc(OC)c(OC)c(OC)c2)cc1` returned a half-life in series [9] of more than 1440 min.

Consider `COc1ccc([C@H]2[C@H](c3ccc(O)cc3)C(=O)N2c2cc(OC)c(OC)c(OC)c2)cc1OP(=O)(O)O`, for which the concentration in solution in series [1] (solubility at 24 h) was 140 µg/mL (≈ 263 µM). Also, the result with MCF7 [2], in the series on MCF7 [3], in the series on MCF7 [4] and with MCF7 [5] was Active. In series [9], this molecule displayed a half-life of more than 1440 min. Moreover, the inhibition result in the series filed under Bos taurus [16] is “inactive”. Further, the IC50 in the series on MCF7 [8] worked out at 22 nM.

In series [1], `CC[C@H](C)[C@H](N)C(=O)Nc1cc([C@H]2[C@H](c3ccccc3)C(=O)N2c2cc(OC)c(OC)c(OC)c2)ccc1OC` came in with a solubility at 24 h of 110 µg/mL (≈ 201 µM). Besides, in the series on MCF7 [8], the IC50 amounted to 1100 nM.

For `COc1ccc([C@H]2[C@H](c3ccc(NC(=O)[C@@H](N)CO)cc3)C(=O)N2c2cc(OC)c(OC)c(OC)c2)cc1`, in the series with MCF7 [8], the IC50 is 860 nM.

For the molecule `COc1ccc([C@H]2[C@H](c3ccccc3)C(=O)N2c2cc(OC)c(OC)c(OC)c2)cc1NC(=O)[C@@H](N)CCCCN`, the IC50 with MCF7 [8] amounted to 9800 nM.

Turning to `COc1ccc(/C=C\c2cc(OC)c(OC)c(OC)c2)cc1N`, the concentration in solution in series [10] (solubility) was 3300 µg/mL (≈ 10500 µM).

Values taken from ChEMBL document CHEMBL2331188, “Synthesis and biochemical activities of antiproliferative amino acid and phosphate derivatives of microtubule-disrupting β-lactam combretastatins” (Eur J Med Chem, 2013).
